Test results reported in publication PMC8102310 (Cancer discovery, 2021).
pIC50: −log10 of the molar value. Like-named read-outs stand apart in the source and are kept apart here.

How the values were obtained:
LNCaP-Bic mouse = LNCaP-Bic mouse xenograft; format: in vivo
[1] = test system: AR negative, hormone independent, cell lines; assay: Cell proliferation; format: cell-based; conditions: read-out: growth inhibition IC50
CP50c PDX = assay: CP50c patient-derived xenograft; format: in vivo, mouse
Outline: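 CP50c PDX was passaged twice in castrated mice, then fragments were grafted subcutaneously into castrated male NSG mice. Oral gavage dosing began at about 300–400 mm³, once daily, with 5% DMSO:95% methylcellulose (0.5% w/v) as vehicle or formulation. Volumes were taken every 2–3 days and grouped by 5-day intervals, n=6 per group. Growth was normalized to start, and time to 300% of starting volume served as the surrogate survival endpoint.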

[2] = test system: 44 receptors, enzymes and ion channels; assay: Safety screen of 44 receptors, enzymes and ion channels; format: biochemical; conditions: at 10 μM
BRD2, 3, 4, 9 and WDR9 = assay: Bromoscan assay of 32 bromodomains; conditions: at 1 μM; minimal binding
LNCaP95 cells = assay: AR and C-MYC signaling; format: cell-based
22Rv1 mouse xenografts = assay: 22Rv1 mouse xenograft; format: in vivo
97 kinases = assay: Screen of 97 kinases; format: biochemical; conditions: at 10 μM
[3] = test system: JQ1 resistant 22Rv1 cells; assay: Cell proliferation in JQ1 resistant cells; format: cell-based; conditions: for resistance, resistant vs parental: JQ1 resistant 22Rv1 cells
Outline: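 For resistance, 22Rv1 cells were cultured for 6 months in escalating BET inhibitor (30 nM up to 500 nM) or in 0.1% DMSO vehicle. Dose was raised only when morphology, viability and growth were good and after at least two passages at the prior dose. Parental (vehicle-cultured) and resistant cells were then compared for proliferation IC50.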

22Rv1 = assay: Cell proliferation; format: cell-based
C4–2 cells = assay: Chromatin immunoprecipitation of CBP, p300 and AR-FL at AR binding sites; format: cell-based; conditions: 500nM, 10nM dihydrotestosterone
22Rv1 cells [4] = assay: as above; format: cell-based; conditions: 500nM, 10nM dihydrotestosterone
BRD4 bromodomain = BRD4 bromodomain (Homo sapiens, UniProt O60885); format: cell-based
VCaP = assay: Cell proliferation; format: cell-based; conditions: Homo sapiens, read-out: growth inhibition IC50
LNCaP95 = assay: Cell proliferation; format: cell-based; conditions: LNCaP-95, read-out: growth inhibition IC50
22Rv1 cells [5] = assay: AR and C-MYC signaling; format: cell-based
patients with mCRPC = assay: First in human phase I trial; format: in vivo
[6] = test system: androgen-dependent and castration resistant prostate cancer cell lines; conditions: ref [35], [54]; cited from earlier work

## CO[C@H]1CC[C@H](n2c([C@@H]3CCCC(=O)N3c3ccc(F)c(F)c3)nc3cc(-c4c(C)noc4C)ccc32)CC1 [CCS1477]
LNCaP-Bic mouse
  tumor growth compared to enzalutamide: significantly (p=<0.001) reduced tumor growth
[1]
  pIC50: < 6.00
CP50c PDX; 20 mg/kg once-daily, vehicle 38
  median time to 300% growth: 56 days
CP50c PDX; oral 20 mg/kg QD vs vehicle
  survival (time to 300% growth): significantly (p=<0.001) prolonged survival
  tumor growth: significantly (p=0.02) reduced tumor growth
[2]
  biochemical inhibitory activity in safety screen: no biochemical inhibitory activity
BRD2, 3, 4, 9 and WDR9
  binding, % of control: 14–33 % of control
LNCaP95 cells; 48-hours
  expression of AR regulated genes (KLK2, KLK3 and TMPRSS2): reduced
LNCaP95 cells; LNCaP95
  C-MYC protein expression: reduced
22Rv1 mouse xenografts; 22Rv1 xenograft
  most effective tolerated dose: 20 mg/kg
22Rv1 mouse xenografts; 24-hours after the last dose
  concentration of CCS1477 in plasma and tumor: undetectable
22Rv1 mouse xenografts; after 7-days of treatment, all doses tested
  AR-FL, AR-V7 and C-MYC protein expression in tumors: reduced
22Rv1 mouse xenografts; all doses
  plasma KLK3 concentrations: decrease
22Rv1 mouse xenografts; day 52
  levels of CCS1477 in plasma or tumor: no detectable levels
22Rv1 mouse xenografts; mouse, in vivo
  tolerability: well tolerated with no change in body weight or condition of the animals
22Rv1 mouse xenografts; oral, 10mg/kg QD, 20 mg/kg QD, 30 mg/kg QOD, vs vehicle
  tumor growth: significantly (p=<0.001) impacted tumor growth
22Rv1 mouse xenografts; treatment stopped after 28-days
  tumor growth inhibition after treatment stopped at 28-days: sustained until day 52
97 kinases
  biochemical inhibitory activity: no biochemical inhibitory activity
[3]; compared with parental
  sensitivity of JQ1 resistant 22Rv1 cells to treatment: more sensitive
22Rv1; Homo sapiens, 22Rv1, read-out: growth inhibition IC50, 22Rv1
  pIC50: > 7.00
22Rv1; read-out: growth inhibition IC50, 22Rv1
  pIC50: 7.02
C4–2 cells
  recruitment of CBP, p300 and AR-FL to AR binding sites: reduced the recruitment of CBP, p300 and AR-FL
22Rv1 cells [4]
  recruitment of CBP, p300 and AR-FL to AR binding sites: reduced the recruitment of CBP, p300 and AR-FL
BRD4 bromodomain
  pIC50: 5.97
VCaP
  pIC50: > 7.00
LNCaP95
  pIC50: > 7.00
22Rv1 cells [5]; 22Rv1
  C-MYC protein expression: reduced
22Rv1 cells [5]; 48-hours
  expression of AR regulated genes (KLK2, KLK3 and TMPRSS2): reduced
Patients with mCRPC; Patient 1, 50 mg BD 3-days-on-and-4 days-off
  plasma KLK3: initial fall in plasma KLK3 which then stabilized
Patients with mCRPC; Patient 1, 50 mg BD, 4-hours post dose
  biopsy protein expression post-dose vs pre-dose (IHC): reduction in AR-V7 and C-MYC protein expression
Patients with mCRPC; Patient 2, 25 mg BD, 3-hours post dose
  biopsy protein expression post-dose vs pre-dose (IHC): reduction in C-MYC and Ki67 protein expression

## Cc1sc2c(c1C)C(c1ccc(Cl)cc1)=N[C@@H](CC(=O)Nc1ccc(O)cc1)c1nnc(C)n1-2 [OTX-015]
[3]
  resistance, resistant vs parental: > 100 fold

## Cc1sc2c(c1C)C(c1ccc(Cl)cc1)=N[C@@H](CC(=O)OC(C)(C)C)c1nnc(C)n1-2 [JQ1]
[3]
  resistance, resistant vs parental: > 100 fold
[3]; read-out: IC50 in JQ1 resistant 22Rv1 cells, resistant cells
  pIC50: 5.14
22Rv1; read-out: IC50 in parental 22Rv1 cells, parental cells, vehicle cultured
  pIC50: 7.22

## I-BET151
[3]
  resistance, resistant vs parental: > 100 fold

## CC1=NN(c2ccc(C(=O)O)cc2)C(=O)/C1=C\c1ccc(-c2cc(C)c(C)cc2[N+](=O)[O-])o1 [C646]
[6]
  cell death: induce cell death

## CNC(=O)Nc1ccc2c(c1)CC[C@@]21OC(=O)N(CC(=O)N(Cc2ccc(F)cc2)[C@@H](C)C(F)(F)F)C1=O [A-485]
[6]
  cell death: induce cell death
